Reference: ChEMBL document CHEMBL1221273, “Addressing time-dependent CYP 3A4 inhibition observed in a novel series of substituted amino propanamide renin inhibitors, a case study” (Bioorg Med Chem Lett, 2010)

Tests used:
[1] = biological target: T1, CYP3A4 (Homo sapiens, UniProt P08684); experiment: Ratio of IC50 for human CYP3A4 without preincubation to IC50 for human CYP3A4 preincubated for 30 mins; conditions: read-out: Ratio IC50
Summary of the method: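 Human liver microsomes (0.25 mg/mL) were preincubated 0 or 30 min at 37 °C with compound (0.03–200 µM) and 1 mM NADPH in 125 mM phosphate buffer. Testosterone (500 µM) was then added for 15 min at 37 °C. Reactions were quenched with acetonitrile and 6β-hydroxytestosterone was measured by HPLC-MS/MS. IC50s were determined under each condition, and the shift is the ratio of the 0-min to the 30-min IC50.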

[2] = biological target: T2, Renin (Homo sapiens, UniProt P00797); experiment: Inhibition of human recombinant renin in presence of pH 7.4 buffer
T2 sequence (P00797 whole entry): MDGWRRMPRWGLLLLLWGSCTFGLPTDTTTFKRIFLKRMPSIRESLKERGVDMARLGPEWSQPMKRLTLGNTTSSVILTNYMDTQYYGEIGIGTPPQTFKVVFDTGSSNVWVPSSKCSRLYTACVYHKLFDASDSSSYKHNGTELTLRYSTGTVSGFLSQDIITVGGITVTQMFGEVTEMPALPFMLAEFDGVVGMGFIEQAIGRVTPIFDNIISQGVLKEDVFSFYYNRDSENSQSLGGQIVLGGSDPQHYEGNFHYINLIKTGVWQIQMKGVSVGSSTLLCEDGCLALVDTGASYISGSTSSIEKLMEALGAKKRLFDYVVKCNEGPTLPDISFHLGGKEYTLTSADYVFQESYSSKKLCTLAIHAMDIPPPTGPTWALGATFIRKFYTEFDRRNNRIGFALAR
Summary of the method: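 Recombinant human renin (3 pg/µL) in PBS pH 7.4 with 1 mM EDTA and 0.1% BSA, premixed with human tetradecapeptide (1–14) substrate and hydroxyquinoline sulfate. Compounds were diluted in DMSO and added, then incubated 3 h at 37 °C. AngI accumulation was measured by immunoassay. % inhibition was computed for each concentration and IC50 obtained by curve fitting. Values are the mean of at least two replicates.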

[3] = test system: Rattus norvegicus; experiment: Antihypertensive activity in double transgenic rat hypertensive model assessed as time required to reduce blood pressure at 1 mg/kg, po; type: functional
[4] = Clearance in Sprague-Dawley rat at 30 mg/kg, po; type: ADME, organism-based; design: dose 30 mg/kg, route oral; conditions: in vivo
[5] = Half life in Sprague-Dawley rat at 30 mg/kg, po; type: ADME, organism-based; design: dose 30 mg/kg, route oral; conditions: in vivo
[6] = Clearance in Beagle dog at 3 mg/kg, po; type: ADME, organism-based, Canis lupus familiaris; design: dose 3 mg/kg, route oral; conditions: in vivo
[7] = biological target: T3, Cytochrome P450 3A4 (Homo sapiens, UniProt P08684); experiment: Inhibition of CYP3A4 in human liver microsome preincubated for 30 mins; type: ADME, microsomes
T3 sequence (P08684 whole entry): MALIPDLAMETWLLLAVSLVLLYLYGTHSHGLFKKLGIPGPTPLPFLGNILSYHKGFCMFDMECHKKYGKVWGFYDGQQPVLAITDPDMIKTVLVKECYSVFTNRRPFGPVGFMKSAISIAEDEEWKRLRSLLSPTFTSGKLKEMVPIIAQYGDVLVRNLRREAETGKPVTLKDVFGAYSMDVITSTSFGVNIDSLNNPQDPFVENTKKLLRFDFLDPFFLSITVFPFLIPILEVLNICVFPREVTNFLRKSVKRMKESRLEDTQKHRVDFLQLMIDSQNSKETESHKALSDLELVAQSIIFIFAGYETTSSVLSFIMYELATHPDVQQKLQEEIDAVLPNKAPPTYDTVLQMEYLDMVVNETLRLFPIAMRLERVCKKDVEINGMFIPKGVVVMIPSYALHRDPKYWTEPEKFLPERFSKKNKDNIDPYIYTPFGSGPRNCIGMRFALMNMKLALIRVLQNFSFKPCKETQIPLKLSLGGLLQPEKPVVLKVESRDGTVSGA
Summary of the method: (§1)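 Human liver microsomes (0.25 mg/mL) pre-incubated 0 or 30 min at 37 °C with test compound (0.03–200 µM range as printed) and 1 mM NADPH in 125 mM phosphate buffer. Testosterone (500uM) then added as CYP3A substrate, 15 min further at 37 °C. Quenched with acetonitrile, centrifuged, and 6b-hydroxytestosterone formation read by HPLC-MS/MS. IC50 averaged over at least two replicates.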

[8] = Oral bioavailability in Beagle dog at 3 mg/kg; type: ADME, organism-based, Canis lupus familiaris; conditions: in vivo
[9] = biological target: T1, CYP3A4; experiment: Inhibition of CYP3A4 in human liver microsome at 3 uM; type: ADME; conditions: liver microsomes
[10] = Metabolic stability in human liver microsome assessed as compound remaining at 20 uM after 1 hr; type: ADME; conditions: liver microsomes, read-out: Stability
[11] = biological target: T1, CYP3A4; experiment: (§2) Inhibition of CYP3A4 in human liver microsome; type: ADME, microsomes; conditions: human, liver microsomes; summary of the method: as §1
[12] = biological target: T3, Cytochrome P450 3A4; experiment: as §2; type: ADME, microsomes; summary of the method: as §1
[13] = Metabolic stability in human liver microsome assessed as compound remaining at 50 uM after 1 hr; type: ADME; conditions: liver microsomes, read-out: Stability
[14] = test system: Rattus norvegicus; experiment: Antihypertensive activity in double transgenic rat hypertensive model assessed as reduction in blood pressure at 1 mg/kg, po; type: functional
[15] = Half life in Beagle dog at 3 mg/kg, po; type: ADME, organism-based, Canis lupus familiaris; design: dose 3 mg/kg, route oral; conditions: in vivo
[16] = test system: Rattus norvegicus; experiment: Volume of distribution at steady state in Sprague-Dawley rat at 30 mg/kg, po; type: ADME, organism-based; design: dose 30 mg/kg, route oral; conditions: in vivo
[17] = biological target: T2, Renin; experiment: Inhibition of human recombinant renin in presence of plasma by immunoassay; type: cell-free
Summary of the method: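 Pooled frozen human citrate plasma was spiked with recombinant human renin (150 pg/mL final). Compounds at various concentrations in DMSO were added to a 7:1 mix of plasma and anti-AngI trapping antibody (final antiserum 1:50,000) in Tris/EDTA pH 7.2, then incubated 2 h at 37 °C. AngI was read by immunoassay and IC50 fitted. Values are the mean of at least two replicates.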

[18] = test system: Canis familiaris; experiment: Volume of distribution at steady state in Beagle dog at 3 mg/kg, po; type: ADME, organism-based, Canis lupus familiaris; design: dose 3 mg/kg, route oral; conditions: in vivo
[19] = Intrinsic clearance in human liver microsome; type: ADME; conditions: liver microsomes
Summary of the method: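 Compound (1 µM) was incubated at 37 °C with human liver microsomes (1 mg/mL) and an NADPH regenerating system in 125 mM phosphate buffer. Samples were quenched with acetonitrile at 2, 5, 10, 20, 45 and 75 min and parent loss was followed by HPLC-MS/MS. CLint was calculated from the initial elimination rate constant.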

[20] = Oral bioavailability in Sprague-Dawley rat at 30 mg/kg; type: ADME, organism-based; conditions: in vivo
[21] = test system: Rattus norvegicus; experiment: Antihypertensive activity in double transgenic rat hypertensive model assessed as reduction in blood pressure at 3 mg/kg, po; type: functional
[22] = test system: Rattus norvegicus; experiment: Antihypertensive activity in double transgenic rat hypertensive model assessed as time required to reduce blood pressure at 3 mg/kg, po; type: functional

T1 sequence (P08684 whole entry): as above

Row | Compound | IC50 shift [1] | further results
1 | COCCc1ccc(Cl)c(CN(CC2CCC2)C(=O)[C@@H](CN)Cc2ccc(OCCOc3c(Cl)cc(C)cc3Cl)cc2)c1 | 130 | 
2 | COCCCc1ccc(Cl)c(CN(C(=O)[C@@H](CN)Cc2ccc(OCCOc3c(Cl)cc(C)cc3Cl)cc2)C2CC2)c1 | 110 | IC50 [2]: 0.09 nM; Time [3]: 24 h; CL/F [4]: 35 mL/min/kg; half-life [5]: 6 h; CL/F [6]: 16 mL/min/kg; IC50 [7]: 120 nM; bioavailability [8]: 32%; inhibition at 3 µM [9]: 7%; remaining at 1 h, 20 µM [10]: 94%; kinact [11]: 0.00157 s⁻¹; IC50 [12]: 14000 nM; Ki [12]: 3200 nM; remaining at 1 h, 50 µM [13]: 98%; Activity [14]: 13 mmHg; half-life [15]: 17 h; Vdss [16]: 12 L/kg; IC50 [17]: 2.4 nM; Vdss [18]: 8.4 L/kg; CLint scaled [19]: 15 mL/min/kg; bioavailability [20]: 41%
3 | COCCc1ccc(Cl)c(CN(C(=O)[C@@H](CN)Cc2ccc(OCCOc3c(Cl)cc(C)cc3Cl)cc2)C2CC2)c1 | 110 | 
4 | Cc1cc(Cl)c(OCCOc2ccc(C[C@H](CN)C(=O)N(Cc3cc(CCCC#N)ccc3Cl)C3CC3)cc2)c(Cl)c1 | 120 | Activity [21]: 27 mmHg; Time [22]: 48 h
5 | CC(=O)N(C)Cc1ccc(Cl)c(CN(C(=O)[C@@H](CN)Cc2ccc(OCCOc3c(Cl)cc(C)cc3Cl)cc2)C2CC2)c1 | 35 | 
6 | Cc1cc(Cl)c(OCCOc2ccc(C[C@H](CN)C(=O)N(Cc3cc(CCS(C)(=O)=O)ccc3Cl)C3CC3)cc2)c(Cl)c1 | 50 | 
7 | COCCCc1cc(CN(C(=O)[C@@H](CN)Cc2ccc(OCCOc3c(Cl)cc(C)cc3Cl)cc2)C2CC2)c(Cl)cn1 | 90 | 
8 | COCCCc1cc(CN(C(=O)[C@@H](CN)Cc2ccc(OCCOc3c(Cl)cc(C)cc3Cl)cc2)C2CC2)c(Cl)c[n+]1[O-] | 70 | 
9 | COCCCc1cc(CN(C(=O)[C@@H](CN)Cc2ccc(OCCOc3c(Cl)cc(C)cc3Cl)cc2)C2CC2)c2ccccc2n1 | 120 | 
10 | Cc1cc(Cl)c(OCCOc2ccc(C[C@H](CN)C(=O)N(Cc3cc(CCCC#N)cc4cccnc34)C3CC3)cc2)c(Cl)c1 | 140 | 
11 | COCCc1ccc(Cl)c(CN(C(=O)[C@H](Cc2ccc(OCCOc3c(Cl)cc(C)cc3Cl)cc2)[C@H](C)N)C2CC2)c1 | 60 | 
12 | COCCc1ccc(Cl)c(CN(C(=O)[C@H](Cc2ccc(OCCOc3c(Cl)cc(C)cc3Cl)cc2)C(N)=O)C2CC2)c1 | 55 | 
13 | COCCc1ccc(Cl)c(CN(C(=O)CCc2ccc(OCCOc3c(Cl)cc(C)cc3Cl)cc2)C2CC2)c1 | 40 | 
14 | COCCc1ccc(Cl)c(CN(C)C(=O)[C@@H](CN)Cc2ccc(OCCOc3c(Cl)cc(C)cc3Cl)cc2)c1 | 40 | 
15 | COCCc1ccc(Cl)c(CN(C(=O)[C@@H](CN)Cc2ccc(OCCOc3c(Cl)cc(C)cc3Cl)cc2)C2CCC2)c1 | 180 | 
16 | COCCc1ccc(Cl)c(CN(CC2CC2)C(=O)[C@@H](CN)Cc2ccc(OCCOc3c(Cl)cc(C)cc3Cl)cc2)c1 | 100 | 
17 | COCCc1ccc(Cl)c(CN(C(=O)[C@@H](CN)Cc2ccccc2)C2CC2)c1 | 120 | 
18 | COCCc1ccc(Cl)c(CN(C(=O)[C@@H](CN)Cc2ccc(CCOc3c(Cl)cc(C)cc3Cl)cc2)C2CC2)c1 | 60 | 
19 | COCCc1ccc(Cl)c(CN(C[C@@H](CN)Cc2ccc(OCCOc3c(Cl)cc(C)cc3Cl)cc2)C2CC2)c1 | 5.8 | 
20 | COCCc1ccc(Cl)c(C[C@H](C[C@@H](CN)Cc2ccc(OCCOc3c(Cl)cc(C)cc3Cl)cc2)C2CC2)c1 | 3.5 | 
21 | COCCc1ccc(Cl)c(C[C@@H](C[C@@H](CN)Cc2ccc(OCCOc3c(Cl)cc(C)cc3Cl)cc2)C2CC2)c1 | 1.7 | 
22 | COCCCc1cc(CN(C(=O)[C@@H](CN)Cc2ccc(OCCOc3c(Cl)cc(C)cc3Cl)cc2)C2CC2)cc(OCCOC)c1 | 1.5 | 
23 | COCCCc1cc(CN(C(=O)[C@@H](CN)Cc2ccc(OCCOc3c(Cl)cc(C)cc3Cl)cc2)C2CC2)cc(OCCN2CCOCC2)c1 | < 1 | 
